# Results from ChEMBL document CHEMBL1123984, “Stereochemical aspects of phenylethanolamine analogues as substrates of phenylethanolamine N-methyltransferase” (J Med Chem, 1988).
# T1: Phenylethanolamine N-methyltransferase (Bos taurus, UniProt P10938)
# T1 sequence (P10938 whole entry): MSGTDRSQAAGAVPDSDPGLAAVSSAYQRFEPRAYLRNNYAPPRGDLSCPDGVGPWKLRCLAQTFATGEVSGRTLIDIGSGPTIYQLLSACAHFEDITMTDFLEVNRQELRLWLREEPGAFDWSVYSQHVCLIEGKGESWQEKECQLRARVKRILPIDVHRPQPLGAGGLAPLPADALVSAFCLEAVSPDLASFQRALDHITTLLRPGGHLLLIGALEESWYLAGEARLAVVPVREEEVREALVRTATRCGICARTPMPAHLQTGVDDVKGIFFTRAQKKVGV
# What was measured:
# [1] = Vmax of compound was determined; assay type: ADME
# How it was run: (§1)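 Substrate kinetics used bovine adrenal PNMT, purified through the isoelectric precipitation step, in a radiochemical methylation assay with isoamyl alcohol/toluene extraction. At least five concentrations of the variable substrate gave Km and Vmax. Vmax is in nmol product per mg protein per min, and the ratio is 100 × Vmax/Km.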
# [2] = Ratio expressed as 100x Vmax/Km; assay type: ADME; how it was run: as §1
# [3] = molecular target: T1, Phenylethanolamine N-methyltransferase; test: (§2) In vitro binding affinity of compound towards bovine adrenal phenylethanolamine N-methyl-transferase (PNMT)
# How it was run: (§3)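 Bovine adrenal PNMT, purified through the isoelectric precipitation step, tested in a radiochemical methylation assay with isoamyl alcohol/toluene extraction. For substrates, Km came from at least five concentrations of the variable substrate. For inhibitors, Ki came from at least three inhibitor concentrations, with phenylethanolamine as the variable substrate.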
# [4] = substrate: C[C@H](N)[C@H](O)c1ccccc1; test: as §2; how it was run: as §3
# [5] = substrate: N[C@H]1CCc2ccccc2[C@H]1O; test: as §2; how it was run: as §3
Molecule,Vmax [1] [nM/mg/min],Ratio [2],Ki [3] [µM],other results
N[C@H]1CCc2ccccc2[C@H]1O,0.16,3.6,–,–
NC[C@H](O)c1ccccc1,4.85,1.7,–,–
N[C@@H]1CCc2ccccc2C1,–,–,10,–
N[C@H]1CCc2ccccc2[C@@H]1O,–,–,4.6,–
C[C@@H](N)[C@H](O)c1ccccc1,–,–,2440,–
"C[C@H](N)[C@H](O)c1ccccc1 [(1R,2S)-PHENYLPROPANOLAMINE]",0.22,0.017,–,–
N[C@@H]1CCc2ccccc2[C@@H]1O (racemic),0.15,–,–,–
NC[C@@H](O)c1ccccc1,0.92,0.96,–,–
N[C@H]1CCc2ccccc2C1,–,–,4.1,–
"N[C@@H]1CCc2ccccc2C1O (single isomer, unassigned)",0.12,0.062,–,–
N[C@@H]1CCc2ccccc2[C@@H]1O,–,–,293,–
"C[C@@H](N)[C@@H](O)c1ccccc1 [(1S,2R)-PHENYLPROPANOLAMINE]",–,–,2980,–
C[C@H](N)[C@@H](O)c1ccccc1 [CATHINE],–,–,3700,–
"Phenylethanolamine N-methyltransferase (Bos taurus), P10938 (protein) MSGTDRSQAAGAVPDSDPGLAAVSSAYQRFEPRAYLRNNYAPPRGDLSCPDGVGPWKLRCLAQTFATGEVSGRTLIDIGSGPTIYQLLSACAHFEDITMTDFLEVNRQELRLWLREEPGAFDWSVYSQHVCLIEGKGESWQEKECQLRARVKRILPIDVHRPQPLGAGGLAPLPADALVSAFCLEAVSPDLASFQRALDHITTLLRPGGHLLLIGALEESWYLAGEARLAVVPVREEEVREALVRTATRCGICARTPMPAHLQTGVDDVKGIFFTRAQKKVGV",–,–,–,Km [4]: 1310 µM; Km [5]: 4.5 µM
